Laboratory results: ChEMBL document CHEMBL1134032, “Rational design, synthesis, and biological evaluation of rigid pyrrolidone analogues as potential inhibitors of prostate cancer cell growth” (Bioorg Med Chem Lett, 2001)

Key:
[1] = biological target: Protein kinase C delta type (Homo sapiens, UniProt Q05655); assay: Inhibition of [3H]-phorbol 12,13-dibutyrate (PDBu) binding to human recombinant protein kinase C delta
Summary of the method: (§1)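 Competitive displacement of [3H]PDBu binding from recombinant human PKC isozymes (alpha, beta, gamma, delta, epsilon), each tested separately. Affinity is reported as Ki in nM.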

[2] = biological target: Protein kinase C beta type (Homo sapiens, UniProt P05771); assay: Inhibition of [3H]-phorbol 12,13-dibutyrate (PDBu) binding to human recombinant protein kinase C beta; summary of the method: as §1
Chain of Protein kinase C beta type (P05771 whole entry): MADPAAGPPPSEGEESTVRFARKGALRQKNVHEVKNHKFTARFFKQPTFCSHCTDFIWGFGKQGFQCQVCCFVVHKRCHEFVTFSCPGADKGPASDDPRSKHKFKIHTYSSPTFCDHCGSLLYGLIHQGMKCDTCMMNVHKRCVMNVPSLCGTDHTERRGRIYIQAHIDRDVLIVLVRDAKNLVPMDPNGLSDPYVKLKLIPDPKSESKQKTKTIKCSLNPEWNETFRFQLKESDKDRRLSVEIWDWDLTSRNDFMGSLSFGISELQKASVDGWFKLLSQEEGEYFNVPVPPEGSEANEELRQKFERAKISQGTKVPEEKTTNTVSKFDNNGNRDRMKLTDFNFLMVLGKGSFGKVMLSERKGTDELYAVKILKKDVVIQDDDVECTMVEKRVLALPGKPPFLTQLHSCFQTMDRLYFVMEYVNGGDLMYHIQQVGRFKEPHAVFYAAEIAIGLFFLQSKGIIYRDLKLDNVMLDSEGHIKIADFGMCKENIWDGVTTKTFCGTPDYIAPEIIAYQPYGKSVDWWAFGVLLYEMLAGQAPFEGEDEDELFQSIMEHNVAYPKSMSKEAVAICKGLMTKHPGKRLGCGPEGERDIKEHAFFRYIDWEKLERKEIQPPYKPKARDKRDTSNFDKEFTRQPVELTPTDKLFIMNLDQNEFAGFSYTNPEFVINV

[3] = biological target: Protein kinase C gamma type (Homo sapiens, UniProt P05129); assay: Inhibition of [3H]-phorbol 12,13-dibutyrate (PDBu) binding to human recombinant protein kinase C gamma; summary of the method: as §1
[4] = biological target: T1, Protein kinase C epsilon type (Homo sapiens, UniProt Q02156); assay: Inhibition of [3H]-phorbol 12,13-dibutyrate (PDBu) binding to human recombinant protein kinase C epsilon; summary of the method: as §1
T1 sequence (Q02156 whole entry): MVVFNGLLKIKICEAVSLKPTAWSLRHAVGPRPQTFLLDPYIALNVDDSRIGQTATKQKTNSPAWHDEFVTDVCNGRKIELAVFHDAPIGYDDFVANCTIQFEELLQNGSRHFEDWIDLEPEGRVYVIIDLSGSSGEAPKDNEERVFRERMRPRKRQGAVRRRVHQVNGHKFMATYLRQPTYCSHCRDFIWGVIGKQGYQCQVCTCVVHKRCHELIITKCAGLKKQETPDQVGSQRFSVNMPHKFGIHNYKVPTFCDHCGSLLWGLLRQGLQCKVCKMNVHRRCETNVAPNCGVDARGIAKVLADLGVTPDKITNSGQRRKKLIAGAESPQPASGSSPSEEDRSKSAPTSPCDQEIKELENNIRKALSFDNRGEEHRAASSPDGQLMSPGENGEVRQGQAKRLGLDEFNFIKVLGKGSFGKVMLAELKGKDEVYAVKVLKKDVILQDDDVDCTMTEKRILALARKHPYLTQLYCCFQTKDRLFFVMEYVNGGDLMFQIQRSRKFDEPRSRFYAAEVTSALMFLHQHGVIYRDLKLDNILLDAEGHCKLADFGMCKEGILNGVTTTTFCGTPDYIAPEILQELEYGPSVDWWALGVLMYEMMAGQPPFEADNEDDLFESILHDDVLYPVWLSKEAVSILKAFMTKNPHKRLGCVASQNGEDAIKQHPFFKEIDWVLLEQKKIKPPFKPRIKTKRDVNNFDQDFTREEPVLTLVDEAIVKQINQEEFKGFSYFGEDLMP

[5] = biological target: Protein kinase C alpha type (Homo sapiens, UniProt P17252); assay: Inhibition of [3H]-phorbol 12,13-dibutyrate (PDBu) binding to human recombinant protein kinase C alpha; summary of the method: as §1

Chain of Protein kinase C delta type (Q05655 whole entry): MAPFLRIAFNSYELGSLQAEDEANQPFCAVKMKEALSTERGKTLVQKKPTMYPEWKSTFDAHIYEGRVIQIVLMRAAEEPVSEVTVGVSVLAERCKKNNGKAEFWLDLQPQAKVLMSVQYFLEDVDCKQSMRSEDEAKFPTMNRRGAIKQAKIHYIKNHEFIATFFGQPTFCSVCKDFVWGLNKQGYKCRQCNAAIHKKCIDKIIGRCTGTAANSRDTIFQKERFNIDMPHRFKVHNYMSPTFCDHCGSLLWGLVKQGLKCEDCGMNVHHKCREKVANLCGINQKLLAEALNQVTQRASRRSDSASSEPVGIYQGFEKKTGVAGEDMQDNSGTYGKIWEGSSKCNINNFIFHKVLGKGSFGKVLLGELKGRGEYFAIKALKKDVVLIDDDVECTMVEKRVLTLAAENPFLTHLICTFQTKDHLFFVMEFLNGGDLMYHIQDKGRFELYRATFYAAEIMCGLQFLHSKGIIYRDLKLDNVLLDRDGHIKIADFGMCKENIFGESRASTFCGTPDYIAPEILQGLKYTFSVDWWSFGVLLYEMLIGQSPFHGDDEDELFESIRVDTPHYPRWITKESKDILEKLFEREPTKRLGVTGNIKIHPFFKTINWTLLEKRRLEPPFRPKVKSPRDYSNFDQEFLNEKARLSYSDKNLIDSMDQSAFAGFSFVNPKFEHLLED

Row | SMILES | Ki [1] [nM] | Ki [2] [nM] | Ki [3] [nM] | Ki [4] [nM] | Ki [5] [nM]
1 | CCCCCCCCCCCCCC(=O)O[C@@H]1[C@@H](C)[C@@]2(O)[C@@H](C=C(CO)C[C@]3(O)C(=O)C(C)=C[C@@H]23)[C@@H]2C(C)(C)[C@]12OC(C)=O [PHORBOL MYRISTATE ACETATE] | 0.8 | 1.8 | 4.9 | 0.45 | 
2 | CCCCCCCCC#Cc1ccc2c(c1)[C@](C)(C(C)C)[C@H]1C(=O)N[C@H](CO)[C@@H]21 | 1630 |  | 279 | 469 | 580
3 | CCCCCCCCC#Cc1ccc2c(c1)C[C@@H](CO)NC(=O)[C@H](C(C)C)N2C | 114 | 70 | 43 | 40 | 23
